Data published in ChEMBL document CHEMBL4689842, “EUbOPEN Chemogenomics Library wave 1” (2021).

Test system: U2OS
Test: Multiplex assay against U2OS
Assay type: toxicity, cell-based
Details: human
Procedure, shortened: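 Values for tubulin, mitochondrial-mass and membrane-permeability phenotypes are per cents of cells with healthy nuclei. These cells were identified by CellPathfinder machine-learning gating of live cells that had been stained at seeding with Hoechst33342, BioTracker Green Microtubule Cytoskeleton Dye, MitoTracker Red and Annexin V Alexa Fluor 680 and imaged on a CQ1 microscope at 37°C and 5% CO2 after compound addition. The gating first set Hoechst high-intensity objects apart from normal cells, then split normal cells into healthy, pyknosed or fragmented nuclei, and pyknosed cells into mitotic or apoptotic.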

[1] = 12 h, 1 µM, compound concentration 1 uM, replicate 1
[2] = 12 h, 1 µM, compound concentration 1 uM, replicate 2
[3] = 12 h, 10 µM, compound concentration 10 uM, replicate 1
[4] = 12 h, 10 µM, compound concentration 10 uM, replicate 2
[5] = 24 h, 1 µM, compound concentration 1 uM, replicate 1
[6] = 24 h, 1 µM, compound concentration 1 uM, replicate 2
[7] = 24 h, 10 µM, compound concentration 10 uM, replicate 1
[8] = 24 h, 10 µM, compound concentration 10 uM, replicate 2

## CNC(=O)c1ccc(Nc2nc(OC3CCCC3)c3c(-c4ccc5nc(C)oc5c4)c[nH]c3n2)c(OC)c1
[1]
  Population Apoptotic (%): 36%
  Population Fragmented Nuclei (%): 10%
  Population Healthy Nuclei (%): 64%
  Population Hoechst High Intensity Objects (%): 2%
  Population Membrane Permeable-Phenotype (%): 58%
  Population Mitochondria Different-Phenotype (%): 45%
  Population Mitotic Cells (%): 63%
  Population Normal (%): 97%
  Population Pyknosed Nuclei (%): 25%
[2]
  Population Apoptotic (%): 30%
  Population Fragmented Nuclei (%): 14%
  Population Healthy Nuclei (%): 72%
  Population Hoechst High Intensity Objects (%): 6%
  Population Membrane Permeable-Phenotype (%): 63%
  Population Mitochondria Different-Phenotype (%): 40%
  Population Mitotic Cells (%): 70%
  Population Normal (%): 93%
  Population Pyknosed Nuclei (%): 13%
  Population Tubulin-Different-Phenotype (%): 100%
[3]
  Population Apoptotic (%): 30%
  Population Fragmented Nuclei (%): 1%
  Population Healthy Nuclei (%): 87%
  Population Hoechst High Intensity Objects (%): 1%
  Population Membrane Permeable-Phenotype (%): 62%
  Population Mitochondria Different-Phenotype (%): 18%
  Population Mitotic Cells (%): 70%
  Population Normal (%): 98%
  Population Pyknosed Nuclei (%): 11%
  Population Tubulin-Different-Phenotype (%): 90%
[4]
  Population Apoptotic (%): 25%
  Population Fragmented Nuclei (%): 22%
  Population Healthy Nuclei (%): 72%
  Population Hoechst High Intensity Objects (%): 22%
  Population Membrane Permeable-Phenotype (%): 54%
  Population Mitochondria Different-Phenotype (%): 26%
  Population Mitotic Cells (%): 75%
  Population Normal (%): 77%
  Population Pyknosed Nuclei (%): 4%
  Population Tubulin-Different-Phenotype (%): 65%
[5]
  Population Apoptotic (%): 89%
  Population Fragmented Nuclei (%): 12%
  Population Healthy Nuclei (%): 8%
  Population Hoechst High Intensity Objects (%): 5%
  Population Membrane Permeable-Phenotype (%): 92%
  Population Mitochondria Different-Phenotype (%): 84%
  Population Mitotic Cells (%): 10%
  Population Normal (%): 94%
  Population Pyknosed Nuclei (%): 79%
  Population Tubulin-Different-Phenotype (%): 100%
[6]
  Population Apoptotic (%): 60%
  Population Fragmented Nuclei (%): 25%
  Population Healthy Nuclei (%): 48%
  Population Hoechst High Intensity Objects (%): 11%
  Population Membrane Permeable-Phenotype (%): 65%
  Population Mitochondria Different-Phenotype (%): 73%
  Population Mitotic Cells (%): 40%
  Population Normal (%): 88%
  Population Pyknosed Nuclei (%): 25%
[7]
  Population Apoptotic (%): 43%
  Population Fragmented Nuclei (%): 6%
  Population Healthy Nuclei (%): 73%
  Population Hoechst High Intensity Objects (%): 1%
  Population Membrane Permeable-Phenotype (%): 43%
  Population Mitochondria Different-Phenotype (%): 18%
  Population Mitotic Cells (%): 56%
  Population Normal (%): 98%
  Population Pyknosed Nuclei (%): 20%
  Population Tubulin-Different-Phenotype (%): 71%
[8]
  Population Apoptotic (%): 62%
  Population Fragmented Nuclei (%): 23%
  Population Healthy Nuclei (%): 67%
  Population Hoechst High Intensity Objects (%): 14%
  Population Membrane Permeable-Phenotype (%): 30%
  Population Mitochondria Different-Phenotype (%): 28%
  Population Mitotic Cells (%): 37%
  Population Normal (%): 85%
  Population Pyknosed Nuclei (%): 8%
  Population Tubulin-Different-Phenotype (%): 55%

## Cc1ccc2nc(NCCN)c3ncc(C)n3c2c1.O=C(O)C(F)(F)F.O=C(O)C(F)(F)F
[1]
  Population Apoptotic (%): 29%
  Population Fragmented Nuclei (%): 6%
  Population Healthy Nuclei (%): 83%
  Population Hoechst High Intensity Objects (%): 1%
  Population Membrane Permeable-Phenotype (%): 6%
  Population Mitochondria Different-Phenotype (%): 17%
  Population Mitotic Cells (%): 70%
  Population Normal (%): 98%
  Population Pyknosed Nuclei (%): 10%
  Population Tubulin-Different-Phenotype (%): 27%
  Total Cell Count: 235
[2]
  Population Apoptotic (%): 4%
  Population Fragmented Nuclei (%): 8%
  Population Healthy Nuclei (%): 75%
  Population Hoechst High Intensity Objects (%): 13%
  Population Mitotic Cells (%): 95%
  Population Normal (%): 86%
  Population Pyknosed Nuclei (%): 16%
  Population Tubulin-Different-Phenotype (%): 17%
  Total Cell Count: 151
[3]
  Population Apoptotic (%): 28%
  Population Fragmented Nuclei (%): 17%
  Population Healthy Nuclei (%): 65%
  Population Hoechst High Intensity Objects (%): 8%
  Population Membrane Permeable-Phenotype (%): 17%
  Population Mitochondria Different-Phenotype (%): 11%
  Population Mitotic Cells (%): 71%
  Population Normal (%): 91%
  Population Pyknosed Nuclei (%): 17%
  Population Tubulin-Different-Phenotype (%): 17%
  Total Cell Count: 132
[4]
  Population Apoptotic (%): 50%
  Population Fragmented Nuclei (%): 27%
  Population Healthy Nuclei (%): 53%
  Population Hoechst High Intensity Objects (%): 12%
  Population Membrane Permeable-Phenotype (%): 15%
  Population Mitochondria Different-Phenotype (%): 13%
  Population Mitotic Cells (%): 50%
  Population Normal (%): 87%
  Population Pyknosed Nuclei (%): 18%
  Population Tubulin-Different-Phenotype (%): 22%
  Total Cell Count: 123
[5]
  Population Apoptotic (%): 33%
  Population Fragmented Nuclei (%): 2%
  Population Healthy Nuclei (%): 93%
  Population Hoechst High Intensity Objects (%): 1%
  Population Membrane Permeable-Phenotype (%): 7%
  Population Mitochondria Different-Phenotype (%): 19%
  Population Mitotic Cells (%): 66%
  Population Normal (%): 98%
  Population Pyknosed Nuclei (%): 3%
  Population Tubulin-Different-Phenotype (%): 31%
  Total Cell Count: 309
[6]
  Population Apoptotic (%): 18%
  Population Fragmented Nuclei (%): 6%
  Population Healthy Nuclei (%): 84%
  Population Hoechst High Intensity Objects (%): 8%
  Population Mitochondria Different-Phenotype (%): 32%
  Population Mitotic Cells (%): 81%
  Population Normal (%): 91%
  Population Pyknosed Nuclei (%): 9%
  Population Tubulin-Different-Phenotype (%): 20%
  Total Cell Count: 192
[7]
  Population Apoptotic (%): 76%
  Population Fragmented Nuclei (%): 27%
  Population Healthy Nuclei (%): 30%
  Population Hoechst High Intensity Objects (%): 8%
  Population Membrane Permeable-Phenotype (%): 32%
  Population Mitochondria Different-Phenotype (%): 26%
  Population Mitotic Cells (%): 23%
  Population Normal (%): 91%
  Population Pyknosed Nuclei (%): 41%
  Population Tubulin-Different-Phenotype (%): 32%
  Total Cell Count: 123
[8]
  Population Apoptotic (%): 61%
  Population Fragmented Nuclei (%): 29%
  Population Healthy Nuclei (%): 36%
  Population Hoechst High Intensity Objects (%): 14%
  Population Membrane Permeable-Phenotype (%): 24%
  Population Mitochondria Different-Phenotype (%): 42%
  Population Mitotic Cells (%): 38%
  Population Normal (%): 85%
  Population Pyknosed Nuclei (%): 34%
  Population Tubulin-Different-Phenotype (%): 30%
  Total Cell Count: 106
